Assay results from ChEMBL document CHEMBL4665862, “Synthesis and biological activity of C-7, C-9 and C-10 modified taxane analogues from 1-deoxybaccatin VI” (Bioorg Med Chem, 2020).

Columns and labels:
[1] = Potency index, ratio of paclitaxel IC50 to compound IC50 for cytotoxicity against drug-resistant human A549/T cells assessed as reduction in cell viability incubated for 72 hrs by CCK-8 assay; type: functional
[2] = Cytotoxicity against human drug-resistant A549/T cells assessed as reduction in cell viability incubated for 72 hrs by CCK-8 assay; type: functional, cell-based; conditions: A549, 72 h
Method in brief: (§1)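 Exponentially growing human tumour cells were exposed for 72 h to compounds formulated in DMSO solution. Cell survival was read by the CCK-8 method, and IC50 values were taken from the dose–response curves.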

A549 = assay: Cytotoxicity against human A549 cells assessed as reduction in cell viability incubated for 72 hrs by CCK-8 assay; type: functional, cell-based; conditions: A549, 72 h; method in brief: as §1
MDA-MB-231 = assay: Cytotoxicity against human MDA-MB-231 cells assessed as reduction in cell viability incubated for 72 hrs by CCK-8 assay; type: functional, cell-based; conditions: MDA-MB-231, 72 h; method in brief: as §1

| Compound | Ratio [1] | IC50 [2] [nM] | IC50 (A549) [nM] | IC50 (MDA-MB-231) [nM] |
| --- | --- | --- | --- | --- |
| CC(=O)O[C@H]1C[C@H]2OC[C@@]2(OC(C)=O)[C@H]2[C@H](OC(=O)c3ccccc3)C3C[C@H](OC(=O)[C@H](O)[C@@H](NC(=O)c4ccc(C)cc4)c4ccccc4)C(C)=C([C@H]4OC(=O)O[C@@H]4[C@]12C)C3(C)C (some centres undefined) | 7 | 229 | 62 | 119 |
| CC(=O)O[C@H]1C[C@H]2OC[C@@]2(OC(C)=O)[C@H]2[C@H](OC(=O)c3ccccc3)C3C[C@H](OC(=O)[C@H](O)[C@@H](NC(=O)c4cccc(Br)c4)c4ccccc4)C(C)=C([C@H]4OC(=O)O[C@@H]4[C@]12C)C3(C)C (some centres undefined) |  | 2880 | 329 | 2020 |
| CC(=O)O[C@H]1C[C@H]2OC[C@@]2(OC(C)=O)[C@H]2[C@H](OC(=O)c3ccccc3)C3C[C@H](OC(=O)[C@H](O)[C@@H](NC(=O)c4ccc(F)c(F)c4)c4ccccc4)C(C)=C([C@H]4OC(=O)O[C@@H]4[C@]12C)C3(C)C (some centres undefined) |  | 2880 | 408 | 1950 |
| CC(=O)O[C@H]1C[C@H]2OC[C@@]2(OC(C)=O)[C@H]2[C@H](OC(=O)c3ccccc3)C3C[C@H](OC(=O)[C@H](O)[C@@H](NC(=O)c4ccc(F)cc4)c4ccccc4)C(C)=C([C@H]4OC(=O)O[C@@H]4[C@]12C)C3(C)C (some centres undefined) |  | 1030 | 133 | 209 |
| CC(=O)O[C@H]1C[C@H]2OC[C@@]2(OC(C)=O)[C@H]2[C@H](OC(=O)c3ccccc3)C3C[C@H](OC(=O)[C@H](O)[C@@H](NC(=O)c4ccccc4)c4ccccc4)C(C)=C([C@H]4OC(=O)O[C@@H]4[C@]12C)C3(C)C (some centres undefined) | 7 | 229 | 22 | 124 |
| CC(=O)O[C@H]1C[C@H]2OC[C@@]2(OC(C)=O)[C@H]2[C@H](OC(=O)c3ccccc3)C3C[C@H](OC(=O)[C@H](O)[C@@H](NC(=O)c4ccccc4F)c4ccccc4)C(C)=C([C@H]4OC(=O)O[C@@H]4[C@]12C)C3(C)C (some centres undefined) |  | 4900 | 115 | 182 |
| CC(=O)O[C@H]1C[C@H]2OC[C@@]2(OC(C)=O)[C@H]2[C@H](OC(=O)c3ccccc3)C3C[C@H](OC(=O)[C@H](O)[C@@H](NC(=O)c4cccc(F)c4)c4ccccc4)C(C)=C([C@H]4OC(=O)O[C@@H]4[C@]12C)C3(C)C (some centres undefined) |  | 2340 | 68 | 183 |
| COc1cccc(C(=O)N[C@@H](c2ccccc2)[C@@H](O)C(=O)O[C@H]2CC3[C@@H](OC(=O)c4ccccc4)[C@@H]4[C@]5(OC(C)=O)CO[C@@H]5C[C@H](OC(C)=O)[C@@]4(C)[C@H]4OC(=O)O[C@@H]4C(=C2C)C3(C)C)c1 (some centres undefined) |  | 3020 | 69 | 68 |
| CC(=O)O[C@H]1C(=O)[C@@]2(C)[C@H]([C@H](OC(=O)c3ccccc3)[C@]3(O)C[C@H](OC(=O)[C@H](O)[C@@H](NC(=O)c4ccccc4)c4ccccc4)C(C)=C1C3(C)C)[C@]1(OC(C)=O)CO[C@@H]1C[C@@H]2O [PACLITAXEL] |  | 1580 | 13 | 20 |
